The species entered for data set [1] is Rattus norvegicus. As to the kind of experiment: Efficacy in T-cell mediated inflammatory response by delayed type hypersensitivity model in Sprague-Dawley rat. It is filed as functional.
Data set [2] can be described thus: Tmax in male Sprague-Dawley rat administered with 2.5 mg/kg, po. It is filed as ADME, organism-based. To be noted: in vivo. Also on record: dose 2.5 mg/kg, route oral.
The species entered for data set [3] is Rattus norvegicus. As to the kind of experiment: Efficacy in CD4+ T-cell mediated experimental autoimmune encephalomyelitis model in Lewis rat. It is filed as functional. An outline of the steps: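 Rat EAE induced by subcutaneous injection of homogenized isologous spinal cord in modified complete Freund's adjuvant; value reported with range and n.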
The species entered for data set [4] is Rattus norvegicus. As to the kind of experiment: Efficacy in T-cell mediated adjuvant arthritis model in Lewis rat. It is filed as functional.
The nature of data set [5]: Half life in male Sprague-Dawley rat administered with 2.5 mg/kg, po. It is filed as ADME, organism-based. Also on record: dose 2.5 mg/kg, route oral. As to conditions: in vivo.
A short description of data set [6]: Oral bioavailability in male Sprague-Dawley rat administered with 2.5 mg/kg, po. It is filed as ADME, organism-based. As to conditions: in vivo.
Data set [7] can be described thus: AUC in male Sprague-Dawley rat administered with 2.5 mg/kg, po. To be noted: plasma. It is filed as ADME, organism-based. On the set-up: dose 2.5 mg/kg, route oral.
The nature of data set [8]: Cmax in male Sprague-Dawley rat administered with 2.5 mg/kg, po. It is filed as ADME, organism-based. On the set-up: dose 2.5 mg/kg, route oral. As to conditions: in vivo.
The test system of data set [9] is T-cell. In words: T-cell antiproliferative activity in human mixed lymphocyte reaction. It is filed as functional, cell-based. In outline:
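Human mixed lymphocyte reaction carried out in serum-containing medium; IC50 given as mean ± SEM for n determinations.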

Data set [10] concerns T-cell. In words: Antiproliferative activity in Lewis rat lymph node cells in rat mixed lymphocyte reaction. It is filed as functional, cell-based. An outline of the steps: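 Rat mixed lymphocyte reaction run serum free: Lewis rat lymph node cells (responders) stimulated by Brown–Norway splenocytes; IC50 reported as mean ± SEM of n determinations.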
Data set [11] is described as follows: Half life in human in a multiple dose escalation study. It is filed as ADME, organism-based. To be noted: in vivo.

As a reminder, the ED50 is the midpoint of the dose-response relation. The term Tmax denotes the time from dosing to the highest level. As usually defined, the half-life is the time in which the quantity being followed falls by half. A higher half-life goes with slow loss. Broadly, the bioavailability is the share of a dose that reaches the circulation, judged against a reference dose that is usually intravenous. Lower therefore signals poor availability. In general, AUC refers to the area under the concentration-time curve, a measure of exposure. Low values mean less exposure, high ones more exposure. What is called Cmax is the maximum level reached in the sampled fluid or tissue. For orientation: IC50 means the concentration that gives 50% inhibition. Low values mean inhibition by little substance, high ones a need for much substance.

Turning to `CO[C@H]1C[C@@H]2CC[C@@H](C)[C@@](O)(O2)C(=O)C(=O)N2CCCC[C@H]2C(=O)OC([C@H](C)C[C@@H]2CC[C@@H](OC(=O)N(C)OC)[C@H](OC)C2)CC(=O)[C@H](C)/C=C(\C)[C@@H](O)[C@@H](OC)C(=O)[C@H](C)C[C@H](C)/C=C/C=C/C=C/1C` (stereo not given in full), the ED50 in the data set filed under Rattus norvegicus [1] is 0.4 mg/kg; in the data set filed under Rattus norvegicus [3], 0.5 mg/kg; in the data set filed under Rattus norvegicus [4] it was 0.3 mg/kg. Besides, the Tmax in [2] came to 0.4 h. Further, in data set [5], the half-life was 8.7 h. This compound showed a bioavailability in data set [6] of 6.2%. The AUC in data set [7] stood at 132 ng·h/mL. Also, in data set [8], the Cmax came to 29.7 ng/mL. Moreover, the IC50 in the data set on T-cell [9] came out at 5.9 nM; in the data set on T-cell [10], 2500 nM.
`CO[C@H]1C[C@@H]2CC[C@@H](C)[C@@](O)(O2)C(=O)C(=O)N2CCCC[C@H]2C(=O)O[C@H]([C@H](C)C[C@@H]2CC[C@H](n3ncnn3)[C@H](OC)C2)CC(=O)[C@H](C)/C=C(\C)[C@@H](O)[C@@H](OC)C(=O)[C@H](C)C[C@H](C)/C=C/C=C/C=C/1C`: it took a dose of 2 mg/kg to reach the 50% effect level in the data set listed under Rattus norvegicus [1] (ED50). In addition, the IC50 with T-cell [9] came to 3.3 nM; in the data set with T-cell [10], 1500 nM.
For `CO[C@H]1C[C@@H]2CC[C@@H](C)[C@@](O)(O2)C(=O)C(=O)N2CCCC[C@H]2C(=O)O[C@H]([C@H](C)C[C@@H]2CC[C@@H](O)[C@H](OC)C2)CC(=O)[C@H](C)/C=C(\C)[C@@H](O)[C@@H](OC)C(=O)[C@H](C)C[C@H](C)/C=C/C=C/C=C/1C` [SIROLIMUS], the figures for the ED50 in the data set filed under Rattus norvegicus [1], in the data set listed under Rattus norvegicus [3] and in the data set listed under Rattus norvegicus [4] were 0.5 mg/kg, 0.3 mg/kg and 0.2 mg/kg, respectively. Moreover, the Tmax in data set [2] was 0.5 h. For the same compound, the half-life in [5] was 33.4 h; in data set [11], 63 h. The compound also had a bioavailability in data set [6] of 43.2%. The compound also registered an AUC in data set [7] of 559 ng·h/mL. For the same compound, in data set [8], the Cmax was 50.8 ng/mL. The IC50 with T-cell [9] came to 1.6 nM; in the data set with T-cell [10], 2600 nM.
Turning to `CO[C@H]1C[C@@H]2CC[C@@H](C)[C@@](O)(O2)C(=O)C(=O)N2CCCC[C@H]2C(=O)O[C@H]([C@H](C)C[C@@H]2CC[C@H](n3cnnn3)[C@H](OC)C2)CC(=O)[C@H](C)/C=C(\C)[C@@H](O)[C@@H](OC)C(=O)[C@H](C)C[C@H](C)/C=C/C=C/C=C/1C` [ZOTAROLIMUS], the ED50 in the data set listed under Rattus norvegicus [1] stood at 1.7 mg/kg; in the data set listed under Rattus norvegicus [3], 1.2 mg/kg; in the data set listed under Rattus norvegicus [4], 0.7 mg/kg. In addition, in data set [2], the Tmax stood at 0.4 h. Also, the half-life in data set [5] was 7.9 h; in data set [11], 25 h. Moreover, the bioavailability in data set [6] amounted to 12.1%. The AUC in data set [7] turned out to be 163 ng·h/mL. The compound also displayed a Cmax in data set [8] of 46.7 ng/mL. The IC50 in the data set with T-cell [9] came out at 2 nM; in the data set with T-cell [10] it was 1400 nM.

The values above are taken from ChEMBL document CHEMBL1141950, “Rapamycin analogs with reduced systemic exposure” (Bioorg Med Chem Lett, 2005).
